Reference: ChEMBL document CHEMBL3352416, “Discovery of carbohybrid-based 2-aminopyrimidine analogues as a new class of rapid-acting antimalarial agents using image-based cytological profiling assay” (J Med Chem, 2014)
Active and inactive are the calls of the source. The calls are words filed in the database; no cut-off is given here.

Tests used:
Plasmodium falciparum [1] = assay: Antimalarial activity against Plasmodium falciparum K1 by automated image mining based cytological profiling assay; format: functional, organism-based
Method in brief: (§1)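 Parasite cultures in 384-well format, read by automated imaging. Infected erythrocytes detected by DAPI nuclear staining against WGA-AlexaFluor 488 host-cell stain, and viability by Mitotracker Red CMXRos. Total culture parasitaemia quantified. EC50 given as mean±SD of two independent experiments, each in duplicate.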

Plasmodium falciparum [2] = assay: Antimalarial activity against tightly synchronized Plasmodium falciparum K1 assessed as parasite stage accumulation index at late ring stages at 10 uM treated at 18 hrs post-invasion for continuous duration of 36 hrs by automated image mining based cytological profiling assay; format: functional
Method in brief: (§2)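 Tightly synchronized cultures exposed to 10 µM final from 6 hpi (early ring), 18 hpi (late ring) or 30 hpi (mid-trophozoite) for a continuous 36 h. Erythrocytes stained with WGA-AlexaFluor 488, parasite nuclei with DAPI, functional mitochondria with Mitotracker Red CMXRos. Stages (early rings, late rings, trophozoites, schizonts) classified by nuclear spot number and size. Viable parasitaemia and stage accumulation index obtained by automated image analysis.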

Plasmodium falciparum [3] = assay: Antimalarial activity against tightly synchronized Plasmodium falciparum HB3 assessed as parasite stage accumulation index at late ring stages at 10 uM treated at 18 hrs post-invasion for continuous duration of 36 hrs by automated image mining based cytological profiling assay; format: functional; method in brief: as §2
Plasmodium falciparum [4] = assay: Antimalarial activity against Plasmodium falciparum HB3 assessed as reduction in parasite stage accumulation index at 10 uM treated at 42 hrs post-invasion for 24 hrs by automated image mining based cytological profiling assay; format: functional
Method in brief: (§3)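 Tightly synchronized cultures exposed from the 42 hpi mid-schizont point for 24 h to 10 µM final. Host cells stained with wheat germ agglutinin-AlexaFluor 488, parasite nuclei with DAPI and live-parasite mitochondria with Mitotracker Red CMXRos. Infected and viable parasitaemia and stage proportions quantified by automated image mining. Stage accumulation indices and parasitaemia reduction index derived.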

Plasmodium falciparum [5] = assay: Antimalarial activity against tightly synchronized Plasmodium falciparum W2 assessed as parasite stage accumulation index at trophozoites stages at 10 uM treated at 30 hrs post-invasion for continuous duration of 36 hrs by automated image mining based cytological profiling assay; format: functional; method in brief: as §2
Plasmodium falciparum [6] = assay: Antimalarial activity against tightly synchronized Plasmodium falciparum W2 assessed as parasite stage accumulation index at schizonts stages at 10 uM treated at 30 hrs post-invasion for continuous duration of 36 hrs by automated image mining based cytological profiling assay; format: functional
Plasmodium falciparum [7] = assay: Antimalarial activity against tightly synchronized Plasmodium falciparum W2 assessed as parasite stage accumulation index at early ring stages at 10 uM treated at 6 hrs post-invasion for continuous duration of 36 hrs by automated image mining based cytological profiling assay; format: functional; method in brief: as §2
Plasmodium falciparum [8] = assay: Antimalarial activity against Plasmodium falciparum W2 assessed as increase in schizonts parasite stage accumulation index at 10 uM treated at 42 hrs post-invasion for 24 hrs by automated image mining based cytological profiling assay; format: functional, organism-based; method in brief: as §3
Plasmodium falciparum [9] = assay: Antimalarial activity against tightly synchronized Plasmodium falciparum W2 assessed as parasite stage accumulation index at late ring stages at 10 uM treated at 18 hrs post-invasion for continuous duration of 36 hrs by automated image mining based cytological profiling assay; format: functional; method in brief: as §2
Plasmodium falciparum [10] = assay: Antimalarial activity against Plasmodium falciparum W2 assessed as reduction in parasite stage accumulation index at 10 uM treated at 42 hrs post-invasion for 24 hrs by automated image mining based cytological profiling assay; format: functional, organism-based; method in brief: as §3
Plasmodium falciparum [11] = assay: Antimalarial activity against tightly synchronized Plasmodium falciparum HB3 assessed as parasite stage accumulation index at trophozoites stages at 10 uM treated at 6 hrs post-invasion for continuous duration of 36 hrs by automated image mining based cytological profiling assay; format: functional; method in brief: as §2
Plasmodium falciparum [12] = assay: Antimalarial activity against tightly synchronized Plasmodium falciparum K1 assessed as parasite stage accumulation index at schizonts stages at 10 uM treated at 6 hrs post-invasion for continuous duration of 36 hrs by automated image mining based cytological profiling assay; format: functional; method in brief: as §2
Plasmodium falciparum [13] = assay: Antimalarial activity against tightly synchronized Plasmodium falciparum K1 assessed as parasite stage accumulation index at schizonts stages at 10 uM treated at 30 hrs post-invasion for continuous duration of 36 hrs by automated image mining based cytological profiling assay; format: functional; method in brief: as §2
Plasmodium falciparum [14] = assay: Antimalarial activity against Plasmodium falciparum K1 assessed as increase in schizonts parasite stage accumulation index at 10 uM treated at 42 hrs post-invasion for 24 hrs by automated image mining based cytological profiling assay; format: functional, organism-based; method in brief: as §3
Plasmodium falciparum [15] = assay: Antimalarial activity against Plasmodium falciparum HB3 assessed as increase in schizonts parasite stage accumulation index at 10 uM treated at 42 hrs post-invasion for 24 hrs by automated image mining based cytological profiling assay; format: functional; method in brief: as §3
Plasmodium falciparum [16] = assay: Antimalarial activity against tightly synchronized Plasmodium falciparum W2 assessed as parasite stage accumulation index at trophozoites stages at 10 uM treated at 6 hrs post-invasion for continuous duration of 36 hrs by automated image mining based cytological profiling assay; format: functional
Plasmodium falciparum [17] = assay: Antimalarial activity against tightly synchronized Plasmodium falciparum W2 assessed as parasite stage accumulation index at trophozoites stages at 10 uM treated at 18 hrs post-invasion for continuous duration of 36 hrs by automated image mining based cytological profiling assay; format: functional
Plasmodium falciparum [18] = assay: Antimalarial activity against tightly synchronized Plasmodium falciparum K1 assessed as parasite stage accumulation index at trophozoites stages at 10 uM treated at 18 hrs post-invasion for continuous duration of 36 hrs by automated image mining based cytological profiling assay; format: functional; method in brief: as §2
Plasmodium falciparum [19] = assay: Antimalarial activity against tightly synchronized Plasmodium falciparum W2 assessed as parasite stage accumulation index at schizonts stages at 10 uM treated at 6 hrs post-invasion for continuous duration of 36 hrs by automated image mining based cytological profiling assay; format: functional; method in brief: as §2
Plasmodium falciparum [20] = assay: Antimalarial activity against tightly synchronized Plasmodium falciparum HB3 assessed as parasite stage accumulation index at schizonts stages at 10 uM treated at 18 hrs post-invasion for continuous duration of 36 hrs by automated image mining based cytological profiling assay; format: functional; method in brief: as §2
Plasmodium falciparum [21] = assay: Antimalarial activity against tightly synchronized Plasmodium falciparum K1 assessed as parasite stage accumulation index at trophozoites stages at 10 uM treated at 6 hrs post-invasion for continuous duration of 36 hrs by automated image mining based cytological profiling assay; format: functional
Plasmodium falciparum [22] = assay: Antimalarial activity against Plasmodium falciparum W2 by automated image mining based cytological profiling assay; format: functional, organism-based; method in brief: as §1
Plasmodium falciparum [23] = assay: Antimalarial activity against Plasmodium falciparum HB3 by automated image mining based cytological profiling assay; format: functional; method in brief: as §1
Plasmodium falciparum [24] = assay: Antimalarial activity against tightly synchronized Plasmodium falciparum K1 assessed as parasite stage accumulation index at early ring stages at 10 uM treated at 6 hrs post-invasion for continuous duration of 36 hrs by automated image mining based cytological profiling assay; format: functional; method in brief: as §2
Plasmodium falciparum [25] = assay: Antimalarial activity against tightly synchronized Plasmodium falciparum HB3 assessed as parasite stage accumulation index at late ring stages at 10 uM treated at 6 hrs post-invasion for continuous duration of 36 hrs by automated image mining based cytological profiling assay; format: functional; method in brief: as §2
Plasmodium falciparum [26] = assay: Antimalarial activity against tightly synchronized Plasmodium falciparum HB3 assessed as parasite stage accumulation index at schizonts stages at 10 uM treated at 6 hrs post-invasion for continuous duration of 36 hrs by automated image mining based cytological profiling assay; format: functional; method in brief: as §2
Plasmodium falciparum [27] = assay: Antimalarial activity against tightly synchronized Plasmodium falciparum K1 assessed as parasite stage accumulation index at schizonts stages at 10 uM treated at 18 hrs post-invasion for continuous duration of 36 hrs by automated image mining based cytological profiling assay; format: functional; method in brief: as §2
Plasmodium falciparum [28] = assay: Antimalarial activity against tightly synchronized Plasmodium falciparum HB3 assessed as parasite stage accumulation index at trophozoites stages at 10 uM treated at 18 hrs post-invasion for continuous duration of 36 hrs by automated image mining based cytological profiling assay; format: functional; method in brief: as §2
Plasmodium falciparum [29] = assay: Antimalarial activity against tightly synchronized Plasmodium falciparum K1 assessed as parasite stage accumulation index at trophozoites stages at 10 uM treated at 30 hrs post-invasion for continuous duration of 36 hrs by automated image mining based cytological profiling assay; format: functional; method in brief: as §2
Plasmodium falciparum [30] = assay: Antimalarial activity against Plasmodium falciparum K1 assessed as reduction in parasite stage accumulation index at 10 uM treated at 42 hrs post-invasion for 24 hrs by automated image mining based cytological profiling assay; format: functional, organism-based; method in brief: as §3
Plasmodium falciparum [31] = assay: Antimalarial activity against tightly synchronized Plasmodium falciparum W2 assessed as parasite stage accumulation index at schizonts stages at 10 uM treated at 18 hrs post-invasion for continuous duration of 36 hrs by automated image mining based cytological profiling assay; format: functional
Plasmodium falciparum [32] = assay: Antimalarial activity against tightly synchronized Plasmodium falciparum HB3 assessed as parasite stage accumulation index at schizonts stages at 10 uM treated at 30 hrs post-invasion for continuous duration of 36 hrs by automated image mining based cytological profiling assay; format: functional
Plasmodium falciparum [33] = assay: Antimalarial activity against tightly synchronized Plasmodium falciparum HB3 assessed as parasite stage accumulation index at early ring stages at 10 uM treated at 6 hrs post-invasion for continuous duration of 36 hrs by automated image mining based cytological profiling assay; format: functional
Plasmodium falciparum [34] = assay: Antimalarial activity against tightly synchronized Plasmodium falciparum W2 assessed as parasite stage accumulation index at late ring stages at 10 uM treated at 6 hrs post-invasion for continuous duration of 36 hrs by automated image mining based cytological profiling assay; format: functional
Plasmodium falciparum [35] = assay: Antimalarial activity against tightly synchronized Plasmodium falciparum K1 assessed as parasite stage accumulation index at late ring stages at 10 uM treated at 6 hrs post-invasion for continuous duration of 36 hrs by automated image mining based cytological profiling assay; format: functional

COc1ccc(CO[C@@H]([C@H](CO)N=[N+]=[N-])[C@H](OCc2ccc(OC)cc2)c2cnc(N(C)C)nc2)cc1
EC50 (Plasmodium falciparum [1]): 5.45 µM

COc1ccc(CO[C@H]([C@H](COC(c2ccccc2)(c2ccccc2)c2ccccc2)N=[N+]=[N-])[C@H](OCc2ccc(OC)cc2)c2cnc(N(C)C)nc2)cc1
EC50 (Plasmodium falciparum [1]): 0.167 µM

COc1ccc(CO[C@@H]([C@H](COCc2ccccc2)N=[N+]=[N-])[C@H](OCc2ccc(OC)cc2)c2cnc(N(C)C)nc2)cc1
EC50 (Plasmodium falciparum [1]): 1.42 µM

COc1ccc(CO[C@H]([C@H](COCc2ccccc2)N=[N+]=[N-])[C@H](OCc2ccc(OC)cc2)c2cnc(N(C)C)nc2)cc1
EC50 (Plasmodium falciparum [1]): 1.2 µM

COc1ccc(CO[C@@H]([C@H](COS(C)(=O)=O)N=[N+]=[N-])[C@H](OCc2ccc(OC)cc2)c2cnc(N(C)C)nc2)cc1
EC50 (Plasmodium falciparum [1]): 6.67 µM

COc1ccc(CO[C@H]([C@H](COS(C)(=O)=O)N=[N+]=[N-])[C@H](OCc2ccc(OC)cc2)c2cnc(N(C)C)nc2)cc1
EC50 (Plasmodium falciparum [1]): 11.7 µM

C[C@@H]1CC[C@H]2[C@@H](C)C(=O)O[C@@H]3O[C@@]4(C)CC[C@@H]1[C@]32OO4 [ARTEMISININ]
Activity (Plasmodium falciparum [2]): 2.52 | Activity (Plasmodium falciparum [3]): 4.4 | inhibition (Plasmodium falciparum [4]): Active | EC50 (Plasmodium falciparum [1]): 0.003 µM | Activity (Plasmodium falciparum [5]): 1.51 | Activity (Plasmodium falciparum [6]): 1.05 | Activity (Plasmodium falciparum [7]): 2.06 | inhibition (Plasmodium falciparum [8]): Active | Activity (Plasmodium falciparum [9]): 2.01 | inhibition (Plasmodium falciparum [10]): Active | Activity (Plasmodium falciparum [11]): 0.37 | Activity (Plasmodium falciparum [12]): 0.17 | Activity (Plasmodium falciparum [13]): 0.31 | inhibition (Plasmodium falciparum [14]): Active | inhibition (Plasmodium falciparum [15]): Active | Activity (Plasmodium falciparum [16]): 0.81 | Activity (Plasmodium falciparum [17]): 1.06 | Activity (Plasmodium falciparum [18]): 0.7 | Activity (Plasmodium falciparum [19]): 0.47 | Activity (Plasmodium falciparum [20]): 0.47 | Activity (Plasmodium falciparum [21]): 0.51 | EC50 (Plasmodium falciparum [22]): 0.011 µM | EC50 (Plasmodium falciparum [23]): 0.018 µM | Activity (Plasmodium falciparum [24]): 1.96 | Activity (Plasmodium falciparum [25]): 3.53 | Activity (Plasmodium falciparum [26]): 0.11 | Activity (Plasmodium falciparum [27]): 0.26 | Activity (Plasmodium falciparum [28]): 1.06 | Activity (Plasmodium falciparum [29]): 1.09 | inhibition (Plasmodium falciparum [30]): Active

CCN(CC)CCCC(C)Nc1ccnc2cc(Cl)ccc12 (configuration not stated) [CHLOROQUINE]
Activity (Plasmodium falciparum [31]): 1.64 | Activity (Plasmodium falciparum [2]): 1.38 | Activity (Plasmodium falciparum [3]): 2.17 | EC50 (Plasmodium falciparum [1]): 0.208 µM | Activity (Plasmodium falciparum [5]): 1.26 | Activity (Plasmodium falciparum [32]): 1.83 | Activity (Plasmodium falciparum [7]): 1.78 | Activity (Plasmodium falciparum [9]): 1.82 | Activity (Plasmodium falciparum [11]): 0.52 | Activity (Plasmodium falciparum [12]): 0.25 | Activity (Plasmodium falciparum [13]): 0.56 | Activity (Plasmodium falciparum [16]): 0.65 | Activity (Plasmodium falciparum [33]): 1.82 | Activity (Plasmodium falciparum [18]): 1.22 | Activity (Plasmodium falciparum [19]): 0.53 | Activity (Plasmodium falciparum [20]): 0.82 | Activity (Plasmodium falciparum [34]): 1.51 | EC50 (Plasmodium falciparum [22]): 0.221 µM | EC50 (Plasmodium falciparum [23]): 0.033 µM | Activity (Plasmodium falciparum [24]): 1.72 | Activity (Plasmodium falciparum [25]): 3.05 | Activity (Plasmodium falciparum [26]): 0.2 | Activity (Plasmodium falciparum [27]): 0.37 | Activity (Plasmodium falciparum [28]): 1.85 | Activity (Plasmodium falciparum [29]): 0.75 | Activity (Plasmodium falciparum [35]): 1.62
